For series [1], the target named is Cathepsin S (Homo sapiens, UniProt P25774). Put plainly: Inhibition of human cathepsin S using benzyloxycarbonyl-L-Leucyl-L-Arginine 4-Methyl-coumaryl-7-amide substrate by FRET assay.
Series [2] deals with Cathepsin S (Mus musculus, UniProt O70370). Put plainly: Inhibition of mouse cathepsin S using benzyloxycarbonyl-L-Leucyl-L-Arginine 4-Methyl-coumaryl-7-amide substrate by FRET assay.
The species entered for series [3] is Rattus norvegicus. Put plainly: Inhibition of rat cathepsin S G137C mutant using benzyloxycarbonyl-L-Leucyl-L-Arginine 4-Methyl-coumaryl-7-amide substrate by FRET assay.
The nature of series [4]: Lipophilicity, log P of the compound. In kind it is physicochemical. To be noted: octanol/water.
Series [5] in a line: Lipophilicity, log D of the compound at pH 4.0. The format is physicochemical. To be noted: buffer.
Series [6] can be described thus: Dissociation constant, basic pKa of the compound. The format is physicochemical.
A short description of series [7]: Solubility in simulated gastric fluid. In kind it is ADME.
The nature of series [8]: Oral bioavailability in Beagle dog at 3 mg/kg. To be noted: in vivo. In kind it is ADME, organism-based, Canis lupus familiaris.
Series [9] in a line: Clearance in Beagle dog at 1 mg/kg, iv or 3 mg/kg, po. In kind it is ADME, organism-based, Canis lupus familiaris. The conditions noted are these: in vivo.
A short description of series [10]: Volume of distribution in Beagle dog at 1 mg/kg, iv or 3 mg/kg, po. In kind it is ADME, organism-based, Canis lupus familiaris. The conditions noted are these: in vivo.
Series [11] deals with CYP3A4 (Homo sapiens, UniProt P08684). Description: Inhibition of CYP3A4 (unknown origin) using midazolam substrate at 10 uM. In kind it is ADME. To be noted: probe midazolam.
Series [12] has as its target CYP2D6 (Homo sapiens, UniProt P10635). Description: Inhibition of CYP2D6 (unknown origin) using bufuralol substrate at 10 uM. In kind it is ADME. To be noted: probe bufuralol.
Series [13] deals with CYP2C9 (Homo sapiens, UniProt P11712). Description: Inhibition of CYP2C9 (unknown origin) using diclofenac substrate at 10 uM. The format is ADME. To be noted: probe diclofenac.
The nature of series [14]: Drug metabolism in mouse liver microsomes after 30 mins at 4 uM. The format is ADME. To be noted: read-out: Drug metabolism. On the technique in general: Microsomes from liver hold many membrane-bound enzymes, among them those of drug oxidation.
Series [15] is described as follows: Drug metabolism in rat liver microsomes after 30 mins at 4 uM. The format is ADME. The conditions noted are these: read-out: Drug metabolism.
A short description of series [16]: Drug metabolism in dog liver microsomes after 30 mins at 4 uM. In kind it is ADME, Canis lupus familiaris. The conditions noted are these: read-out: Drug metabolism.
Series [17] can be described thus: Drug metabolism in human liver microsomes after 30 mins at 4 uM. In kind it is ADME. To be noted: read-out: Drug metabolism.
The test system of series [18] is MDCK. Put plainly: Permeability from apical to basolateral side in MDCK cells at 2.5 uM incubated for 1 hr. The conditions noted are these: dog. In kind it is ADME, cell-based, Canis lupus familiaris.
For series [19], the system named is Mus musculus. Description: Inhibition of CaCl2-induced abdominal aortic aneurysm in 129SvEv mouse assessed as reduction in aortic diameter at 1 to 30 mg/kg dosed through oral gavage BID for 4 weeks with first dose given one day prior to surgery. The format is functional, organism-based. To be noted: Abdomen.
The target in series [20] is Procathepsin L (Homo sapiens, UniProt P07711). Put plainly: Inhibition of human cathepsin L using benzyloxycarbonyl-L-Leucyl-L-Arginine 4-Methyl-coumaryl-7-amide substrate by FRET assay.
Series [21] concerns the target hERG (Homo sapiens, UniProt Q12809). Description: Displacement of [3H]astemizole form human ERG expressed in HEK293 cell membranes at 100 uM. The conditions noted are these: HEK293 cell membranes that express human ERG, probe [3H]astemizole. For orientation: Displacement assays read how much labelled ligand stays bound in the presence of the test substance.
The subject of series [22] is Plasma. Description: Stability in human plasma assessed as loss of parent compound after 30 mins. To be noted: 0.5 h. In kind it is ADME, cell-free. Summed up: (§1)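 Compound incubated in human or rat plasma for up to 30 min; loss of parent compound tested for statistical significance.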
Series [23] relates to Plasma. Put plainly: Stability in rat plasma assessed as loss of parent compound after 30 mins. The format is ADME, cell-free. To be noted: 0.5 h. The procedure, abridged: as §1
Series [24] has as its system Mus musculus. Put plainly: Inhibition of CaCl2-induced abdominal aortic aneurysm in 129SvEv mouse assessed as reduction in aortic diameter at 1 mg/kg dosed through oral gavage BID for 4 weeks with first dose given one day prior to surgery. The format is functional. The conditions noted are these: Abdomen.
Series [25] relates to Mus musculus. Description: Inhibition of CaCl2-induced abdominal aortic aneurysm in 129SvEv mouse assessed as reduction in aortic diameter at 3 mg/kg dosed through oral gavage BID for 4 weeks with first dose given one day prior to surgery. The format is functional. To be noted: Abdomen.
Series [26] deals with Mus musculus. Description: Inhibition of CaCl2-induced abdominal aortic aneurysm in 129SvEv mouse assessed as reduction in aortic diameter at 10 mg/kg dosed through oral gavage BID for 4 weeks with first dose given one day prior to surgery. In kind it is functional. To be noted: Abdomen.
Series [27] relates to Mus musculus. Description: Inhibition of CaCl2-induced abdominal aortic aneurysm in 129SvEv mouse assessed as reduction in aortic diameter at 30 mg/kg dosed through oral gavage BID for 4 weeks with first dose given one day prior to surgery. The format is functional. To be noted: Abdomen.
Series [28] can be described thus: AUC (0 to 24 hrs) in 129SvEv mouse model of CaCl2-induced abdominal aortic aneurysm at 1 mg/kg dosed through oral gavage BID for 4 weeks with first dose given one day prior to surgery. In kind it is ADME, organism-based, Abdomen. Set-up: time < 24 hr, dose 1 mg/kg, route oral. To be noted: in vivo.
Series [29] in a line: AUC (0 to 24 hrs) in 129SvEv mouse model of CaCl2-induced abdominal aortic aneurysm at 3 mg/kg dosed through oral gavage BID for 4 weeks with first dose given one day prior to surgery. In kind it is ADME, organism-based, Abdomen. Set-up: time < 24 hr, dose 3 mg/kg, route oral. To be noted: in vivo.
Series [30] can be described thus: AUC (0 to 24 hrs) in 129SvEv mouse model of CaCl2-induced abdominal aortic aneurysm at 10 mg/kg dosed through oral gavage BID for 4 weeks with first dose given one day prior to surgery. To be noted: in vivo. Set-up: time < 24 hr, dose 10 mg/kg, route oral. In kind it is ADME, organism-based, Abdomen.
The nature of series [31]: AUC (0 to 24 hrs) in 129SvEv mouse model of CaCl2-induced abdominal aortic aneurysm at 30 mg/kg dosed through oral gavage BID for 4 weeks with first dose given one day prior to surgery. The format is ADME, organism-based, Abdomen. Set-up: time < 24 hr, dose 30 mg/kg, route oral. To be noted: in vivo.

SMILES strings stand for the structures. In brackets after ≈: the same amount, converted by molar mass. Activity calls are given as the source filed them. The rule behind the calls is not given here.

Sequence of Cathepsin S (Homo sapiens, UniProt P25774) (P25774 whole entry): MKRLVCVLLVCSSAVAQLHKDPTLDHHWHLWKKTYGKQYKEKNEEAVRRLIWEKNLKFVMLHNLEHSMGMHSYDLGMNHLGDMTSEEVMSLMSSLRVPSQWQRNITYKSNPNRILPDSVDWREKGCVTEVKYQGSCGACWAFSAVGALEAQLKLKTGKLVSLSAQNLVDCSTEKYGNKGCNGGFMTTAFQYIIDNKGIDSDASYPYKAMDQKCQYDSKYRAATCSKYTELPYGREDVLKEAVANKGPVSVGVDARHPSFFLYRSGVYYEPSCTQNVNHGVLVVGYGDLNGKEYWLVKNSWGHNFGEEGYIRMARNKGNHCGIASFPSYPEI
Sequence of Cathepsin S (Mus musculus, UniProt O70370) (O70370 whole entry): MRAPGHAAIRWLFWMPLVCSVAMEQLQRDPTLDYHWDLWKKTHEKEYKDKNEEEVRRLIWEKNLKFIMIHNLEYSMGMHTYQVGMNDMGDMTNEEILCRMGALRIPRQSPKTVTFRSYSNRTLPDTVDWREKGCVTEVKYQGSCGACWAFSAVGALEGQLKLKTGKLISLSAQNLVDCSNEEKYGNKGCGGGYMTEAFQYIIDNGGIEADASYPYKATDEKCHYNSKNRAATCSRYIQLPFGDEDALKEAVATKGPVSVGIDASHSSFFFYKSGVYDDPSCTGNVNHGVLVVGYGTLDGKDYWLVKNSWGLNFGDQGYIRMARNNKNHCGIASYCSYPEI
Sequence of CYP2C9 (P11712 whole entry): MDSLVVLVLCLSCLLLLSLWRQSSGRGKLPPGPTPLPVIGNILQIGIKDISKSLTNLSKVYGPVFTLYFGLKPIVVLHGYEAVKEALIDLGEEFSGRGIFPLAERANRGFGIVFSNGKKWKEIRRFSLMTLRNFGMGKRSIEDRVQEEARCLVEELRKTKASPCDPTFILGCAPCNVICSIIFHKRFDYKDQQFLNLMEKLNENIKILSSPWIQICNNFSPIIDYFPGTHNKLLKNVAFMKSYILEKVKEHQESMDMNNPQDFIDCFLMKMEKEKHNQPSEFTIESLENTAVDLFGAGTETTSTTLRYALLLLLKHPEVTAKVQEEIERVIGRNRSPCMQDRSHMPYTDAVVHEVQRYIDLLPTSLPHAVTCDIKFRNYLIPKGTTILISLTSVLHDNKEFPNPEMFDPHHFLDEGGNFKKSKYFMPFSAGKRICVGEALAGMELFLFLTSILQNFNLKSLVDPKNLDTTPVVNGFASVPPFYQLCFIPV
Sequence of CYP3A4 (P08684 whole entry): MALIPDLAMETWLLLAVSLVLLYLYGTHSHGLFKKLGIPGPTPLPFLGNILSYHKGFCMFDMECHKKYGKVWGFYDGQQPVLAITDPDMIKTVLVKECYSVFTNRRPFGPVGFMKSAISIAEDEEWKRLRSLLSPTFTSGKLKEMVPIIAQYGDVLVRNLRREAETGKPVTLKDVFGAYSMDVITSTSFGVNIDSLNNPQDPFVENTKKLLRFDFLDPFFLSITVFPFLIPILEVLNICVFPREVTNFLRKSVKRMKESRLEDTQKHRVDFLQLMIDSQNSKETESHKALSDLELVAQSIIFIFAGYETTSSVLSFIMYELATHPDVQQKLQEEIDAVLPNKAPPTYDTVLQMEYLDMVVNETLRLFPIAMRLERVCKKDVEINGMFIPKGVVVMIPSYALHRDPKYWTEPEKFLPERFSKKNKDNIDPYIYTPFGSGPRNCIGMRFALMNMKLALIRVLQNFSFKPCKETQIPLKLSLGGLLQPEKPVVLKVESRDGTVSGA
Sequence of CYP2D6 (P10635 whole entry): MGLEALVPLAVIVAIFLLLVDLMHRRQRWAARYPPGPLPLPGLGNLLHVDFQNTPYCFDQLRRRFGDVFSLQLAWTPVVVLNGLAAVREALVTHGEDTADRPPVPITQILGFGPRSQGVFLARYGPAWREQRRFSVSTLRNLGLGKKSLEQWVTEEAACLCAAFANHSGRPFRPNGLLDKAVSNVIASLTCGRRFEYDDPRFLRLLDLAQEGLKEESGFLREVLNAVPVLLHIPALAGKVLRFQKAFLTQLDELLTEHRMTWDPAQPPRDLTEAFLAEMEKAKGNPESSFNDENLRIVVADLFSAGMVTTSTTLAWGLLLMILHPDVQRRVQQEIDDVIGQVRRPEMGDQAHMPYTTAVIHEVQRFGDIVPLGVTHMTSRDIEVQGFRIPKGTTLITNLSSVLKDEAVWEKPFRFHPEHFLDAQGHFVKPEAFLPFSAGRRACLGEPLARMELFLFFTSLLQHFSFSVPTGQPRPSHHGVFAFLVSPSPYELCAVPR
Sequence of Procathepsin L (P07711 whole entry): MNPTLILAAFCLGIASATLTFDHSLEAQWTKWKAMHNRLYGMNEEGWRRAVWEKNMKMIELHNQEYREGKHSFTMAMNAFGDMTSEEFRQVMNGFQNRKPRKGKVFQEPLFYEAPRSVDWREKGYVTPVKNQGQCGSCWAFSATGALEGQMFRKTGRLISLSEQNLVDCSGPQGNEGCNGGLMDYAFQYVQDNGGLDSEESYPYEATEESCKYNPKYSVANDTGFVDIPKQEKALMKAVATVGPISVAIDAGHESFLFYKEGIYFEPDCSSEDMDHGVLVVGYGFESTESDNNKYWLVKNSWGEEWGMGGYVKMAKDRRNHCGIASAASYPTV
Sequence of hERG (Q12809 whole entry): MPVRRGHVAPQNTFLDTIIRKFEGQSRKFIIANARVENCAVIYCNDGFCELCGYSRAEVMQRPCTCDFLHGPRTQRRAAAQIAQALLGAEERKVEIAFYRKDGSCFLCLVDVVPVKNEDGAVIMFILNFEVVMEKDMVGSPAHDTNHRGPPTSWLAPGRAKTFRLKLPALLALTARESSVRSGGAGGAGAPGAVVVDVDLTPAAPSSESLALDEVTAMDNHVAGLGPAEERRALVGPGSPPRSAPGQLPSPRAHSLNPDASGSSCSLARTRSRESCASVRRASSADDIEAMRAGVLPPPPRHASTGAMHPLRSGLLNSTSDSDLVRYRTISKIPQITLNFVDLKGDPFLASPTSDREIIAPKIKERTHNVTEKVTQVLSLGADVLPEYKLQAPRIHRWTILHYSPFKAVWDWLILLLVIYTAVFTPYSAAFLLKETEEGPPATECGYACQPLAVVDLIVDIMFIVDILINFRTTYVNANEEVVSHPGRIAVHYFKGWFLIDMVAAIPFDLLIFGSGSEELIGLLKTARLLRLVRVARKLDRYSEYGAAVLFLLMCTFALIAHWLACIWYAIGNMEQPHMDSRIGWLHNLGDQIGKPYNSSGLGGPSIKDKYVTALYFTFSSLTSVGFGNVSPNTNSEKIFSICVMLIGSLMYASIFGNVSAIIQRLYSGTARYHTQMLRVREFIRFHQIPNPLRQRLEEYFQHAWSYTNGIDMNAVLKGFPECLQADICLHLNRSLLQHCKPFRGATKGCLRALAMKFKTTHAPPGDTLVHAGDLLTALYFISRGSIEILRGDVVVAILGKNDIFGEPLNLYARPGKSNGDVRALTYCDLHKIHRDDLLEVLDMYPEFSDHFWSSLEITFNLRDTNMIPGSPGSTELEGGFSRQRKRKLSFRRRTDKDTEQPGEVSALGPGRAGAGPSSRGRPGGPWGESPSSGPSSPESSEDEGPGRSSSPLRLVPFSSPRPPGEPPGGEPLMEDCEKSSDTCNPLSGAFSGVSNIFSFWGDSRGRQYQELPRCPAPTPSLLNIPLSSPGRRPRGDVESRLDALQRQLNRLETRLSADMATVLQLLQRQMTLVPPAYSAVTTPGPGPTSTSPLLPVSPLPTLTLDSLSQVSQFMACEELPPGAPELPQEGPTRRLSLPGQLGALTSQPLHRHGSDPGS

Consider `CNC(=O)O[C@H]1CCc2ccc(N3CCN(C4COC4)CC3)cc2[C@@H]1NC(=O)c1ccc(F)cc1`, for which the IC50 in series [1] was found to be 12.4 nM; in series [2], 3.91 nM. For the same compound, the inhibition result in series [3] is “inactive”. The logP in [4] turned out to be 2.24. The log distribution coefficient (logD) in series [5] turned out to be 1.2. In addition, the pKa in series [6] amounted to 5. Also, in [7], the concentration in solution (solubility) came to 1130 µg/mL (≈ 2340 µM). Moreover, the bioavailability in series [8] was over 75%. In series [9], this compound showed a clearance of under 4 mL/min/kg. The Vd in [10] is under 1 L/kg. Moreover, the inhibition at 10 µM in series [11], in series [12] and in series [13] was under 15% throughout. In addition, the metabolised at 0.5 h, 4 µM in series [14], in series [15], in series [16] and in [17] was under 20% each time. In addition, the permeability in series [18] is listed as over 4%. Besides, the inhibition result in series [19] is “Dose-dependent effect”.

`CN1CCN(C(=O)Nc2ccc3c(c2)C(NC(=O)c2ccccc2)CCC3)CC1` (centres undefined): the IC50 in series [1] stood at 1290 nM; in [2], 2780 nM. In addition, the inhibition entry in [3] is “inactive”.

`CN1CCN(c2ccc3c(c2)C(NC(=O)c2ccccc2)CCC3)CC1` (centres undefined): the IC50 in series [1] was determined as 4000 nM; in [2], 3930 nM. Moreover, in [3], the inhibition entry is “inactive”.

For `O=C(N[C@@H]1CCCc2ccc(/N=C/N3CCCCCC3)cc21)c1ccc(Br)cc1`, the figures for the IC50 in [1], in [2] and in [20] were 1170 nM, 1570 nM and over 100000 nM, respectively. For the same compound, in series [3], the inhibition result is “inactive”.

On to `CNC(=O)O[C@H]1COc2ccc(N3CCN(C4COC4)CC3)cc2[C@@H]1NC(=O)c1ccc(F)cc1`, for which the half-inhibitory concentration (IC50) in [1] amounted to 7.7 nM; in series [2], 1.67 nM. In addition, the inhibition entry in [3] was “inactive”. Besides, the logP in series [4] came out at 2.24. Further, the logD in series [5] came out at 1. In series [6], this compound gave a pKa of 5.11. The solubility in [7] was 1440 µg/mL (≈ 2970 µM). The compound further registered a bioavailability in [8] of over 75%. Also, in [9], the clearance is under 4 mL/min/kg. This compound displayed a Vd in series [10] of under 1 L/kg. In addition, the inhibition at 10 µM in [11], in series [12] and in series [13] was under 15% each time. In addition, the metabolised at 0.5 h, 4 µM in [14], in series [15], in series [16] and in series [17] was under 20% throughout. This compound had a permeability in series [18] of over 4%. At 100 µM the inhibition in [21] was 6%. For the same compound, the Stability entry in series [22] and in series [23] was “Stable” in each case. In addition, the inhibition result in series [19] was “Dose-dependent effect”. The inhibition in vivo at 1 mg/kg in series [24] came out at 58%. In addition, the inhibition in vivo at 3 mg/kg in series [25] was determined as 83%. The inhibition in vivo at 10 mg/kg in series [26] was 87%. Also, the inhibition in vivo at 30 mg/kg in [27] amounted to 87%. Also, the AUC(0-t) at 24 h in series [28] amounted to 756 ng·h/mL; in [29], 2330 ng·h/mL; in series [30], 5880 ng·h/mL; in [31], 35400 ng·h/mL.

Broadly, the IC50 is the concentration needed to halve the response being measured. Low values mean higher potency, high ones lower potency. A word on the inhibition: it is the percentage by which the read-out fell short of the control. Usually logP stands for a log measure of how a compound divides between an organic and an aqueous phase. A lower logP goes with lower lipophilicity. Broadly, the logD is the decadic logarithm of the distribution of all forms, ionised or not, between an organic phase and buffer at a given pH. Read a low logD as lower lipophilicity. As usually defined, the pKa is the negative logarithm of the acid dissociation constant. Lower therefore signals a group that gives up its proton readily. A word on the solubility: it is the dissolved amount per volume that the medium holds. Low readings indicate little dissolved substance, high ones much dissolved substance. The bioavailability is dose-corrected exposure relative to a reference, in per cent. As a reminder, the inhibition in vivo is the drop in the measured response relative to a control, in per cent. For orientation: AUC(0-t) means exposure summed from dosing to a finite time, without extrapolation to infinity. Higher therefore signals more exposure.

The record behind these values is ChEMBL document CHEMBL3351795, “Discovery of Cathepsin S Inhibitor LY3000328 for the Treatment of Abdominal Aortic Aneurysm” (ACS Med Chem Lett, 2014).
